Data taken from ChEMBL document CHEMBL1143393, “Indene-based scaffolds. 2. An indole-indene switch: discovery of novel indenylsulfonamides as 5-HT6 serotonin receptor agonists” (J Med Chem, 2009).

How the values were obtained:
[1] = target: T1, 5-hydroxytryptamine receptor 6 (Homo sapiens, UniProt P50406); test: Displacement of [3H]LSD from human 5HT6 receptor expressed in HEK293 cells at 100 uM by liquid scintillation counting; assay type: cell-based
[2] = target: T1, 5-hydroxytryptamine receptor 6; test: Agonist activity at human 5HT6 receptor expressed in HEK293F cells assessed as stimulation of cAMP level after 30 mins by HTRF assay […]; assay type: functional, cell-based
Summary of the method: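 HEK293F cells stably expressing human 5-HT6 were held overnight in serum-free medium, then 20000 cells/well were placed in Ham's F12 with 1 mM IBMX and 20 µM pargyline. Compound or vehicle was added for 30 min at 37 °C. Results were given as Emax and EC50.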

[3] = target: T2, Alpha-2A adrenergic receptor (Homo sapiens, UniProt P08913); test: Inhibition of human adrenergic alpha2A receptor
T2 sequence (P08913 whole entry): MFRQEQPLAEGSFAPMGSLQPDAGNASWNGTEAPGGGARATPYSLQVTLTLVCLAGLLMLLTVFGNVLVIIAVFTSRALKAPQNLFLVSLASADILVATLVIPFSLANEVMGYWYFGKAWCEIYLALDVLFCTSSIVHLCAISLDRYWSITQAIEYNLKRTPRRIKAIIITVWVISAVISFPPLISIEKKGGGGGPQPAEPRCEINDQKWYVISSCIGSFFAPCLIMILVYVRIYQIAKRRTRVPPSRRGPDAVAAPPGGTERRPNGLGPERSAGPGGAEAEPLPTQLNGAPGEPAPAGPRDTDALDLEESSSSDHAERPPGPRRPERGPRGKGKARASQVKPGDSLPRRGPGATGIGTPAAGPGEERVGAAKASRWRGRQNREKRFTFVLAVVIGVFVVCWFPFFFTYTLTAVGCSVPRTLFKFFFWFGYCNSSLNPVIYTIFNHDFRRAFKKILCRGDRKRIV

[4] = target: T3, 5-hydroxytryptamine receptor 1A (Homo sapiens, UniProt P08908); test: Inhibition of human 5HT1A receptor
T3 sequence (P08908 whole entry): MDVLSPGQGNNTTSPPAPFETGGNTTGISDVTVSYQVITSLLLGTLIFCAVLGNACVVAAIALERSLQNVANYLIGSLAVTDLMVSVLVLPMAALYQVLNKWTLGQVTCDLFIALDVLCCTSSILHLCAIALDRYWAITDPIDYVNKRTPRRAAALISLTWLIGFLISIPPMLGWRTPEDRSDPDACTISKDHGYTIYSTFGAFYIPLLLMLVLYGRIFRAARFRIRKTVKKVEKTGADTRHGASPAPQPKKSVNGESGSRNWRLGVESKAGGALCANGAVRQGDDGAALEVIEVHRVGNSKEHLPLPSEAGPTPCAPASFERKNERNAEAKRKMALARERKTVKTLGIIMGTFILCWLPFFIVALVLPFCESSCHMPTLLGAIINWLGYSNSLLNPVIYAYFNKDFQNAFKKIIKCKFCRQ

[5] = target: T1, 5-hydroxytryptamine receptor 6; test: Displacement of [3H]LSD from human 5HT6 receptor expressed in HEK293 cells at 1 uM by liquid scintillation counting; assay type: cell-based
[6] = target: T1, 5-hydroxytryptamine receptor 6; test: Displacement of [3H]LSD from human 5HT6 receptor expressed in HEK293 cells by liquid scintillation counting; assay type: cell-based
Summary of the method: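 Bound ligand was collected on polyethylenimine-pretreated glass fiber filters, washed with 50 mM Tris-Cl pH 7.4, and counted by liquid scintillation. Nonspecific binding was defined with 100 µM serotonin. Triplicate points. IC50 came from linear regression, and Ki was derived by Cheng-Prusoff.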

[7] = target: T4, Adrenergic receptor alpha-1 (Rattus norvegicus, UniProt P15823+P23944+P43140); test: Inhibition of rat adrenergic alpha1 receptor
T4 sequence (P15823 whole entry): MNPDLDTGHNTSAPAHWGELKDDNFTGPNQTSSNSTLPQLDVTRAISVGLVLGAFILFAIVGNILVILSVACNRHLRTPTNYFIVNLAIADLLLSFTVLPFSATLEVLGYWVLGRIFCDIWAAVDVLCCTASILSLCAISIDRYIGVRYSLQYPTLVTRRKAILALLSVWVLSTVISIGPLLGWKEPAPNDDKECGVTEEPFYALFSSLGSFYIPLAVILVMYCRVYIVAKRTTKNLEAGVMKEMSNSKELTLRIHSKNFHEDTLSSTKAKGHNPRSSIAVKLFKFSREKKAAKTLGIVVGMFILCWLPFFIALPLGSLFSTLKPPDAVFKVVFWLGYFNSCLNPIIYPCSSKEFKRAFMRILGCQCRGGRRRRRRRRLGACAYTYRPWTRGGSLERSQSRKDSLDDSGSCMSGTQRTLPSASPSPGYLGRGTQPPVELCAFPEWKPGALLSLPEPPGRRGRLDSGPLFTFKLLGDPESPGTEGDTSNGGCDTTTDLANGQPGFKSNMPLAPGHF
T4 sequence (P23944 whole entry): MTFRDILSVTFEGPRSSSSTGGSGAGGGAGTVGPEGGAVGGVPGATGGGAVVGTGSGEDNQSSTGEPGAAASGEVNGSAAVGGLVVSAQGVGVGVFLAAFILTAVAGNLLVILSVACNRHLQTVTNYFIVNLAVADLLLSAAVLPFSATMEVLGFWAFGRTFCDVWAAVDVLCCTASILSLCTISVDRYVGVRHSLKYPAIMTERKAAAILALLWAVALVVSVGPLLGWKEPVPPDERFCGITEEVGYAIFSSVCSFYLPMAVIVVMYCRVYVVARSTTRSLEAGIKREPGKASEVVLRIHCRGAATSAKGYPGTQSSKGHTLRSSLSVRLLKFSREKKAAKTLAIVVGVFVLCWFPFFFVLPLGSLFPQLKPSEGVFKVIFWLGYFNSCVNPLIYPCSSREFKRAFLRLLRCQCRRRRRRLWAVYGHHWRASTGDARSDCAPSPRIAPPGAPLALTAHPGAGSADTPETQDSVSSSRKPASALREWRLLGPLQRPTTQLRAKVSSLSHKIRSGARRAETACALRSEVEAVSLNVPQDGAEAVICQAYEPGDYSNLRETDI
T4 sequence (P43140 whole entry): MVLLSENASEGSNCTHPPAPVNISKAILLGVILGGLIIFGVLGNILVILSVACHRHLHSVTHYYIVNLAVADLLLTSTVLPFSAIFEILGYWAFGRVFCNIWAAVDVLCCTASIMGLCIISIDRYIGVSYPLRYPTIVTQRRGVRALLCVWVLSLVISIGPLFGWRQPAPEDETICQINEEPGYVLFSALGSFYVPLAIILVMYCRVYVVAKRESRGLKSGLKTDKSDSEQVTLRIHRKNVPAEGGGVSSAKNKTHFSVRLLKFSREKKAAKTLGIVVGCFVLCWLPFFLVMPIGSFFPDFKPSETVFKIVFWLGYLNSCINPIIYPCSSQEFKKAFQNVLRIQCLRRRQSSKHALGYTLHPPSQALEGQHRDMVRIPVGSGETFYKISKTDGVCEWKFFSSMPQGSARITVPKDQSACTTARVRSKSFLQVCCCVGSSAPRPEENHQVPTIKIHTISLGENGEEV

[8] = target: Sodium-dependent serotonin transporter (Homo sapiens, UniProt P31645); test: Inhibition of human SERT
[9] = target: T5, 5-hydroxytryptamine receptor 2C (Homo sapiens, UniProt P28335); test: Inhibition of human 5HT2C receptor
T5 sequence (P28335 whole entry): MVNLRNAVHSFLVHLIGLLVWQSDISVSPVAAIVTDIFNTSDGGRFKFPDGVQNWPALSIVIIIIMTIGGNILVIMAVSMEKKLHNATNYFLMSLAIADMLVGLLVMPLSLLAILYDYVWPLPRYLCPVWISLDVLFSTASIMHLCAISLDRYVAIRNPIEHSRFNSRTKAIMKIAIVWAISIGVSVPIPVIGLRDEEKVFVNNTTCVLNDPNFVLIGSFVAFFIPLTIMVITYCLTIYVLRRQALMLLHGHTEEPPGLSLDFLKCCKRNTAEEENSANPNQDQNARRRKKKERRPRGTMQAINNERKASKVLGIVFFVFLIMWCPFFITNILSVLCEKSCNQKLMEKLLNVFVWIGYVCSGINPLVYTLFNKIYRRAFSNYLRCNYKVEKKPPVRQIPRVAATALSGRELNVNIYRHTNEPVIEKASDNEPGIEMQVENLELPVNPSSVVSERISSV

T1 sequence (P50406 whole entry): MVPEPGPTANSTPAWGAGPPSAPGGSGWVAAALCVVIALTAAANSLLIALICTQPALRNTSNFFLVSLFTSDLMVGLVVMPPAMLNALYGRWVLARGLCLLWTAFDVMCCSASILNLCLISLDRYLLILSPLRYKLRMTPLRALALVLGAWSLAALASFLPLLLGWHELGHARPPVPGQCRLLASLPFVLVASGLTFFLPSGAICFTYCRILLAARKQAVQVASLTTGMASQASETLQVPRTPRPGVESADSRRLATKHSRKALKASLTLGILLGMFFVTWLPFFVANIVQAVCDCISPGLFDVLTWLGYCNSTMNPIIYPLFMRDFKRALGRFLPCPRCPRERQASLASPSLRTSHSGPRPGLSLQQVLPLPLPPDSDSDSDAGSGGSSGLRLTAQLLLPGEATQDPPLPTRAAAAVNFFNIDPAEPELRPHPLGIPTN
Sodium-dependent serotonin transporter, sequence (P31645 whole entry): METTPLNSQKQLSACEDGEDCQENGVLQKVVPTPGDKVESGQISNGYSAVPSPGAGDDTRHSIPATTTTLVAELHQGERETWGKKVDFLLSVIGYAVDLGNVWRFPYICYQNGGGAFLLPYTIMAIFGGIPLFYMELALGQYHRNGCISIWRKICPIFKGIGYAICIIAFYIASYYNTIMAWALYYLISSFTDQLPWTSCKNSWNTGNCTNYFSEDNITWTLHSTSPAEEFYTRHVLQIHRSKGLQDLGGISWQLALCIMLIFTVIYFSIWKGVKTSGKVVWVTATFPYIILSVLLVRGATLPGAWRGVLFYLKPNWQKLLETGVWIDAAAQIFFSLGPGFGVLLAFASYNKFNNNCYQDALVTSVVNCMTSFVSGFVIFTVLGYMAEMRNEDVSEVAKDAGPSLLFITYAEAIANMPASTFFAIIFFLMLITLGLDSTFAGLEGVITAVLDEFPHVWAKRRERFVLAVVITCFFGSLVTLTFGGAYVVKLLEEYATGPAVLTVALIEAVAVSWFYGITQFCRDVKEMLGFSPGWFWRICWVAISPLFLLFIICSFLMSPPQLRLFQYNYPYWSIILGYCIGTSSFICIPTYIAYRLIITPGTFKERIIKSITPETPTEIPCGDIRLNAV

| Compound | Activity [1] | Emax [2] | Ki [6] | also measured |
| --- | --- | --- | --- | --- |
| CC1=C(CCN(C)C)c2cc(NS(=O)(=O)c3ccc(N)cc3)ccc2C1 | 4% |  |  |  |
| CC1=C(CCN(C)C)c2cc(S(=O)(=O)Nc3cccc4ccccc34)ccc2C1 | 51% | 95% |  | EC50 ([2]; read-out: EC50): 14 nM; IC50 [3]: 1100 nM; IC50 [4]: > 1000 nM |
| CN(C)CCc1c[nH]c2ccc(NS(=O)(=O)c3ccc4c(Cl)cccc4c3)cc12 |  | 96% |  | EC50 ([2]; read-out: pEC50 (converted)): 0.295 nM |
| CC1=C(CCN2CCCC2)c2cc(NS(=O)(=O)c3sc4ccc(Cl)cc4c3C)ccc2C1 |  | 78% |  | Activity [5]: 100% |
| CNc1cc(NS(=O)(=O)c2ccc(N)cc2)nc(NC)n1 |  |  | 47 nM |  |
| CC1=C(CCN(C)C)c2cc(NS(=O)(=O)c3cccc4ccccc34)ccc2C1 | 78% |  | 276 nM |  |
| CC1=C(CCN2CCCC2)c2cc(NS(=O)(=O)c3ccc(N)cc3)ccc2C1 | 63% |  |  |  |
| CN(C)CCc1cn(S(=O)(=O)c2ccccc2)c2ccccc12 |  |  | 3 nM |  |
| CC1=C(CCN2CCCC2)c2cc(NS(=O)(=O)c3cccc4nsnc34)ccc2C1 | 19% |  |  |  |
| CC1=C(CCN(C)C)c2cc(NS(=O)(=O)c3ccc4ccccc4c3)ccc2C1 | 71% | 98% |  | EC50 ([2]; read-out: EC50): 3.2 nM; IC50 [3]: > 1000 nM; IC50 [4]: > 1000 nM |
| CN(C)CCC1=CCc2ccc(NS(=O)(=O)c3c(Cl)nc4sccn34)cc21 | 87% | 99% | 10 nM | IC50 [7]: > 10 µM; EC50 ([2]; read-out: EC50): 0.3 nM; IC50 [3]: > 1000 nM; IC50 [4]: > 1000 nM; IC50 [8]: > 10 µM; IC50 [9]: > 1000 nM |
| CC1=C(CCN(C)C)c2cc(NS(=O)(=O)c3c(Cl)nc4sccn34)ccc2C1 |  | 98% | 4.5 nM | IC50 [7]: > 10 µM; EC50 ([2]; read-out: EC50): 0.9 nM; IC50 [3]: > 1000 nM; IC50 [4]: > 1000 nM; IC50 [8]: > 10 µM; IC50 [9]: 1130 nM; Activity [5]: 100% |
| CC1=C(CCN2CCCC2)c2cc(NS(=O)(=O)c3c(Cl)nc4sccn34)ccc2C1 | 81% | 37% | 17 nM |  |
| CC1=C(CCN(C)C)c2cc(NS(=O)(=O)c3cccc4nsnc34)ccc2C1 | 16% |  |  |  |
| CCN(c1ccc2c(c1)C(CCN(C)C)=C(C)C2)S(=O)(=O)c1sc(C)c2cc(Cl)ccc12 | 3% |  |  |  |
| CC1=C(CCN(C)C)c2cc(NS(=O)(=O)c3csc4ccccc34)ccc2C1 | 88% | 101% | 53 nM | EC50 ([2]; read-out: EC50): 0.3 nM; IC50 [3]: 700 nM; IC50 [4]: 1140 nM |
| Cc1c(S(=O)(=O)Nc2ccc3c(c2)C(CCN(C)C)=CC3(C)C)sc2ccc(Cl)cc12 | 2% |  |  |  |
| CN(C)CCC1=CC(C)(C)c2ccc(NS(=O)(=O)c3c(Cl)nc4sccn34)cc21 | 24% |  |  |  |
| O=S(=O)(Nc1ccc2c(c1)C(CCN1CCCCC1)=CC2)c1c(Cl)nc2sccn12 | 81% | -58% | 31 nM |  |
